From PubChem
SENP1 FRET inh: blocks the human SENP1 SUMO protease catalytic domain | 360,000 tested, 0.21% active | AID 624204 | recombinant SENP1 catalytic domain, CyPet-SUMO1-YPet FRET cleavage | inhibition, % at 10 µM | Q9P0U3;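 active means inhibition at least 30% at 10 µM, raw YFP signal under a set limit, fluorescence ratio 0.5 to 1.5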
Target sequence (Q9P0U3 419-644 limits assumed): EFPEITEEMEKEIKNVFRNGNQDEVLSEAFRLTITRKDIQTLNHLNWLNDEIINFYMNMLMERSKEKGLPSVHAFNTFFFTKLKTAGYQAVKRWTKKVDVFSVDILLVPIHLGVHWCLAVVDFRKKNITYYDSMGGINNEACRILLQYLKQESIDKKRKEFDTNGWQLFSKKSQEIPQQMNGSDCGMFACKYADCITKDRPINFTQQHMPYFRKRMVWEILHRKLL
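Assay system – human recombinant His6-tagged SENP1 catalytic domain enzyme · Input – SENP1 enzyme, 20 pM final · Buffer or medium – Tris pH 8 buffer plus EDTA, NaCl, BME, BSA, NP40, catalase · Schedule – 50 min reaction at room temperature · Technique – FRET read of cyan and yellow fluorescence · Control set – no-enzyme wells low, DMSO-plus-enzyme wells high control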
SENP8 block-1: blocks the human protease SENP8. Q96LD8. purified SENP8, Z-RLRGG-aminoluciferin cleavage, luminescence. inhibition, % at 10 µM. 330,000 tested, 1.2% active. AID 2540; in the data active means inhibition above about 50%
Target sequence (Q96LD8 whole entry, looked up): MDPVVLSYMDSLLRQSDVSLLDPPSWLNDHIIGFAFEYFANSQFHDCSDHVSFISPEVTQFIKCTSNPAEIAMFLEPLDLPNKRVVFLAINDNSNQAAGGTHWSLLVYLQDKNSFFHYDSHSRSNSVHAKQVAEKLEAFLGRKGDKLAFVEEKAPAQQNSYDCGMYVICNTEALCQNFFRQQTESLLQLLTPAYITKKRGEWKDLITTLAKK
SENP8 block-2: SENP8 (human) protease inhibition; Q96LD8; recombinant SENP8, Nedd8 substrate fluorescence; inhibition, % at 20 µM; 360,000 tested, 0.64% active; in the data active means inhibition mostly above about 40%, no sharp cut-off; inactive means mostly below about 27%
SENP6 block: inhibitors of human SENP6 protease. AID 2599. inhibition, % at 10 µM. Recombinant SENP6 catalytic domain, aminoluciferin luminescence. 330,000 tested, 1.8% active;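 active means inhibition above about 50% at the single tested dose, limit read from the data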
Platelet DG rel: modulates dense granule release in human platelets; human platelet-rich plasma, SFLLRN dense granule ATP release, luminescence; inhibition, %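 (compounds screened at 7.5 µM in platelet-rich plasma)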; 300,000 tested, 0.22% active; AID 1663;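 active means mean replicate score, as percent of positive control, at or above 50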
SENP7 inh: SENP7 protease inhibition; Q9BQF6; recombinant SENP7, Z-RLRGG-aminoluciferin luminescence, 40 min; inhibition, % at 5 µM; 330,000 tested, 1.5% active; AID 434973;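 active means inhibition above about 50% at the single test dose, limit read from the data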
SENP8 confirm: confirmation of human SENP8 protease inhibitors | inhibition, % at 12.5 µM | Recombinant SENP8, Z-RLRGG-aminoluciferin luminescence, 60 min | 6,200 tested, 40% active | shares compounds with SENP7 inh;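 active means mean inhibition across replicates above about 50%, limit read from the data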
SENP6 conf: human SENP6 inhibition, confirmed. inhibition, % at 12.5 µM. 6,200 tested, 58% active. recombinant SENP6, Z-RLRGG-aminoluciferin luminescence. shares compounds with SENP7 inh
SENP7 conf: confirmation of human SENP7 protease inhibitors; inhibition, % at 12.5 µM; shares compounds with SENP7 inh; AID 488917; 6,200 tested, 69% active; recombinant SENP7, Z-RLRGG-aminoluciferin luminescence, 40 min
Casp3 SENP sel: selectivity test for SENP inhibitors: human caspase-3 inhibition | shares compounds with SENP7 inh | purified caspase-3, Z-DEVD-aminoluciferin luminescence, 60 min | 6,200 tested, 60% active | inhibition, % at 12.5 µM | AID 488918;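 active means mean inhibition above about 50%, limit read from the data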
Target sequence (P42574 28-227 limits assumed): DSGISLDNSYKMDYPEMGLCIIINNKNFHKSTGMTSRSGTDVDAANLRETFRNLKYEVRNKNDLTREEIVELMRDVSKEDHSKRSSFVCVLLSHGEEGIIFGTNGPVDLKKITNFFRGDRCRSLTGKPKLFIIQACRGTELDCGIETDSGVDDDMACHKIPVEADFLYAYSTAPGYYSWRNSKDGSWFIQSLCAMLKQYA
Luc interf: interferes with luciferase luminescence in SENP counter-screen; shares compounds with SENP7 inh; Pre-incubated SENP8/Z-RLRGG-aminoluciferin, luciferase luminescence interference; inhibition, % at 12.5 µM; 6,200 tested, 39% active; AID 488919;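 active means mean inhibition above about 50% when retested at one dose, limit read from the data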
Numbers stand for hits; i = inactive; nt = no result shown. Sampled rows, rich in hits. Any-hit rate of the full collection: about 2.6%.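 How the source made its calls, unless noted: active means mean inhibition above about 50% in the one-dose retest (limit read from the data); inactive means the rest.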

SMILES | SENP1 FRET inh | SENP8 block-1 | SENP8 block-2 | SENP6 block | Platelet DG rel | SENP7 inh | SENP8 confirm | SENP6 conf | SENP7 conf | Casp3 SENP sel | Luc interf
Cc1ccsc1/C=C1\CCC(C2CCCC2)C1=O (stereo not given) | i | 85 | i | 97 | i | 83 | 76 | 81 | 92 | 80 | 70
CSc1nsc(/C=C/Nc2ccc(Cl)cc2)c1C#N | i | i | i | 55 | i | i | i | i | i | i | i
c1ccc(-c2noc(-c3ccncc3)n2)nc1 | i | 79 | i | 81 | i | i | 81 | 82 | 96 | 96 | 83
O=C(Cn1ncc2c([nH]c3ccccc32)c1=O)N1CCN(c2ccccn2)CC1 | i | i | i | i | i | i | nt | nt | nt | nt | nt
COC(=O)c1ccc(COc2ccc3c(C)c(C)c(=O)oc3c2)o1 | i | 53.9 | i | i | i | i | i | i | i | i | i
CCCCC(=O)N(C)c1c(C)nc2ccc(C(=O)N(CC)CCN(C)C)cn12 | i | nt | i | nt | nt | nt | nt | nt | nt | nt | nt
Fc1cccc(-c2csc(-c3ccno3)n2)c1 | i | i | i | i | i | i | nt | nt | nt | nt | nt
O=C1/C(=C/c2cccs2)COc2ccccc21 | i | 80.9 | i | 97.7 | i | 83.2 | 85.9 | 91.8 | 90.3 | 68.8 | 94.0
O=C(/C=C/c1ccccc1Cl)Nc1cccnc1 | i | 86 | i | 93 | i | 93 | i | 92 | 100 | 89 | 90
CC(CC(=O)NCCc1ccc(F)cc1)c1ccccc1 (stereo not given) | i | i | i | i | i | i | nt | nt | nt | nt | nt
O=C1/C(=C\c2ccccc2)CCc2c1[nH]c1ccccc21 | i | i | i | i | i | i | nt | nt | nt | nt | nt
CN(C)c1ccc(N/C=C/C(=O)c2ccc(F)cc2)cc1 | 66.7 | 94.1 | i | 98.4 | 95.3 | 99.9 | i | 61.4 | i | 71.2 | i
O=C(O)c1ccc2c(c1)C(=O)N(Cc1ccco1)C2=O | i | i | i | i | i | i | nt | nt | nt | nt | nt
COC(=O)[C@]12CCCCC=C1N(Cc1ccc3c(c1)OCO3)C(=O)[C@H](CC(=O)NCC13CC4CC(CC(C4)C1)C3)C2 | i | nt | i | nt | nt | nt | nt | nt | nt | nt | nt
OC(c1cccc(Cl)c1)c1ncc(-c2cccc3ccccc23)[nH]1 (stereo not given) | i | nt | i | nt | nt | nt | nt | nt | nt | nt | nt
Cc1ccc(C(=O)/C=C/Nc2ccccc2C(N)=O)cc1 | i | 86.4 | i | 95.1 | i | 90.0 | i | 90.0 | 101.5 | 94.5 | i
COc1ccc(/C=N/NC(=O)c2ccncc2)cc1[N+](=O)[O-] | i | i | i | i | i | i | nt | nt | nt | nt | nt
CC1CCCC(NC(=O)COC(=O)/C=C/c2ccc(F)cc2)C1C (stereo not given) | i | i | i | i | nt | i | nt | nt | nt | nt | nt
COCC(C)NC(=O)c1nn(Cc2ccccc2)c(=O)c2ccccc12 (stereo not given) | i | i | i | 61 | i | i | i | i | i | i | i
O=C1NCCCC2c3c(cc(Br)c(O)c3Br)OC12N1CCOCC1 (stereo not given) | i | i | i | i | i | i | nt | nt | nt | nt | nt
Cc1ccc(N/C=C/C(=O)c2ccc(C)cc2)cc1 | i | i | i | i | i | i | nt | nt | nt | nt | nt
Cc1ccc(CNS(=O)(=O)c2cc3c4c(c2)CCN4C(=O)CC3)cc1 | i | i | i | i | i | i | nt | nt | nt | nt | nt
Cc1c(C(=O)Nc2ccccc2)csc1-c1ccccc1 | i | 60 | i | 57 | i | 95 | i | i | 84 | i | i
COc1ccc(CC(N)c2csc(NC(=O)c3cccc(OC(F)(F)F)c3)n2)cc1 (stereo not given) | i | nt | i | nt | nt | nt | nt | nt | nt | nt | nt
Cc1ccc(-c2nc3ccccc3[nH]2)cn1 | i | i | i | i | i | i | nt | nt | nt | nt | nt
SMILES | SENP1 FRET inh | SENP8 block-1 | SENP8 block-2 | SENP6 block | Platelet DG rel | SENP7 inh | SENP8 confirm | SENP6 conf | SENP7 conf | Casp3 SENP sel | Luc interf
COc1ccccc1-c1c(C#N)c(N)nc2c1CCc1ccccc1-2 | i | 78 | i | 96 | i | 78 | i | i | i | i | i
NC(=O)c1ccccc1N/C=C/C(=O)c1ccc(Cl)cc1 | i | 64.4 | i | 83.7 | i | 93.3 | i | 77.9 | 75.7 | 89.5 | i
C=CC(=O)Nc1ccc(N(C)c2ccnc(Nc3ccc(N4CCN(C)CC4)cc3)n2)cc1 | i | i | i | i | nt | i | nt | nt | nt | nt | nt
Clc1ccc(-n2nnc(-c3cccnc3Cl)n2)cc1Cl | i | i | i | i | i | 57 | i | i | i | i | i
CCCN1C(C)C(C(=O)OCC)=CN(Cc2ccc(Br)cc2)S1(=O)=O (stereo not given) | i | nt | i | nt | nt | i | nt | nt | nt | nt | nt
COc1ccc(C(=O)Nc2nccs2)cc1OC | i | i | i | i | i | i | nt | nt | nt | nt | nt
Nc1ccccc1-c1nnc(-c2ccc(-c3ccccc3)cc2)o1 | i | 76.8 | i | i | i | 96.2 | i | i | i | 51.1 | i
N/C(=N\OC(=O)c1ccc(F)cc1)c1nonc1N | i | 94 | i | 96 | i | 98 | 98 | 98 | 102 | 98 | 87
Cc1ccc(NC(=O)c2oc3ccccc3c2C)nc1 | i | i | i | 54.6 | i | i | i | i | 70.3 | i | i
O=C1CC(c2ccco2)CC(O)=C1C=NCCN1CCNCC1 (stereo not given) | i | i | i | i | i | i | nt | nt | nt | nt | nt
Cc1ccc(OCC(=O)OCC(=O)NC2CC2)cc1C | i | i | i | i | nt | i | nt | nt | nt | nt | nt
CCc1noc(N)c1C(=O)Nc1ccc(Cl)cc1 | i | i | i | i | i | i | nt | nt | nt | nt | nt
CC(C)NC1=C(Cl)C(=O)c2ccccc2C1=O | i | i | 52 | 56 | i | i | i | i | i | i | i
CCNC(=O)COc1ccc(-c2ccccc2)cc1 | i | i | i | i | i | i | nt | nt | nt | nt | nt
N#Cc1ccc(COC(=O)CCc2c[nH]c3ccccc23)cc1 | i | i | i | i | i | i | nt | nt | nt | nt | nt
COc1ccc(S(=O)(=O)NNC(=O)Cc2csc(C)n2)cc1[N+](=O)[O-] | i | i | i | i | i | i | nt | nt | nt | nt | nt
CCN1C=CC(=C2C(=O)c3ccccc3C2=O)C=C1 | i | 76.0 | i | 87.7 | 52.7 | 86.1 | i | 85.9 | 99.7 | 96.0 | 89.1
O=C(O)c1ccc(-n2[nH]c3c(c2=O)CCCC3)cc1 | i | i | i | i | i | i | nt | nt | nt | nt | nt
O=C(Oc1ccc2c(c1)OCO2)c1ccc(F)cc1Cl | i | 75.0 | i | 91.3 | i | 88.3 | 73.2 | 83.7 | 97.3 | 77.2 | 75.0
